Measurements as given in ChEMBL document CHEMBL4689842, “EUbOPEN Chemogenomics Library wave 1” (2021).

System: U2OS
Test: Multiplex assay against U2OS
Assay type: toxicity, cell-based
Settings: human
How it was run: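 Live cells were stained at seeding with Hoechst33342, BioTracker Green Microtubule Cytoskeleton Dye, MitoTracker Red and Annexin V Alexa Fluor 680. Following compound addition, they were imaged on a CQ1 microscope at 37°C and 5% CO2 and gated by CellPathfinder machine learning into Hoechst high-intensity objects or normal cells, with normal cells split into healthy, pyknosed or fragmented nuclei and pyknosed cells into mitotic or apoptotic. Tubulin, mitochondrial-mass and membrane-permeability phenotypes are per cents of healthy-nucleus cells.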

[1] = 12 h, 1 µM, compound concentration 1 uM, replicate 1
[2] = 12 h, 1 µM, compound concentration 1 uM, replicate 2
[3] = 12 h, 10 µM, compound concentration 10 uM, replicate 1
[4] = 12 h, 10 µM, compound concentration 10 uM, replicate 2
[5] = 24 h, 1 µM, compound concentration 1 uM, replicate 1
[6] = 24 h, 1 µM, compound concentration 1 uM, replicate 2
[7] = 24 h, 10 µM, compound concentration 10 uM, replicate 1
[8] = 24 h, 10 µM, compound concentration 10 uM, replicate 2
[9] = 48 h, 1 µM, compound concentration 1 uM, replicate 1
[10] = 48 h, 1 µM, compound concentration 1 uM, replicate 2
[11] = 48 h, 10 µM, compound concentration 10 uM, replicate 1
[12] = 48 h, 10 µM, compound concentration 10 uM, replicate 2

SMILES: COC(=O)C1=C(C)NC(C)=C(C(=O)OCCCN2CCC(c3ccccc3)(c3ccccc3)CC2)[C@H]1c1cccc([N+](=O)[O-])c1 [NIGULDIPINE]
- Population Apoptotic (%) [1]: 64%
- Population Fragmented Nuclei (%) [1]: 18%
- Population Healthy Nuclei (%) [1]: 58%
- Population Hoechst High Intensity Objects (%) [1]: 11%
- Population Membrane Permeable-Phenotype (%) [1]: 53%
- Population Mitochondria Different-Phenotype (%) [1]: 96%
- Population Mitotic Cells (%) [1]: 36%
- Population Normal (%) [1]: 88%
- Population Pyknosed Nuclei (%) [1]: 23%
- Population Tubulin-Different-Phenotype (%) [1]: 96%
- Total Cell Count [1]: 893
- Population Apoptotic (%) [2]: 91%
- Population Fragmented Nuclei (%) [2]: 6%
- Population Healthy Nuclei (%) [2]: 78%
- Population Hoechst High Intensity Objects (%) [2]: 9%
- Population Membrane Permeable-Phenotype (%) [2]: 66%
- Population Mitochondria Different-Phenotype (%) [2]: 100%
- Population Mitotic Cells (%) [2]: 8%
- Population Normal (%) [2]: 90%
- Population Pyknosed Nuclei (%) [2]: 15%
- Population Tubulin-Different-Phenotype (%) [2]: 100%
- Total Cell Count [2]: 945
- Population Apoptotic (%) [3]: 73%
- Population Fragmented Nuclei (%) [3]: 62%
- Population Healthy Nuclei (%) [3]: 4%
- Population Hoechst High Intensity Objects (%) [3]: 7%
- Population Mitochondria Different-Phenotype (%) [3]: 100%
- Population Mitotic Cells (%) [3]: 26%
- Population Normal (%) [3]: 92%
- Population Pyknosed Nuclei (%) [3]: 33%
- Total Cell Count [3]: 122
- Population Apoptotic (%) [4]: 76%
- Population Fragmented Nuclei (%) [4]: 67%
- Population Healthy Nuclei (%) [4]: 3%
- Population Hoechst High Intensity Objects (%) [4]: 12%
- Population Membrane Permeable-Phenotype (%) [4]: 100%
- Population Mitochondria Different-Phenotype (%) [4]: 50%
- Population Mitotic Cells (%) [4]: 23%
- Population Normal (%) [4]: 87%
- Population Pyknosed Nuclei (%) [4]: 29%
- Population Tubulin-Different-Phenotype (%) [4]: 100%
- Total Cell Count [4]: 87
- Population Apoptotic (%) [5]: 76%
- Population Fragmented Nuclei (%) [5]: 17%
- Population Healthy Nuclei (%) [5]: 52%
- Population Hoechst High Intensity Objects (%) [5]: 10%
- Population Membrane Permeable-Phenotype (%) [5]: 76%
- Population Mitochondria Different-Phenotype (%) [5]: 98%
- Population Mitotic Cells (%) [5]: 23%
- Population Normal (%) [5]: 89%
- Population Pyknosed Nuclei (%) [5]: 30%
- Total Cell Count [5]: 927
- Population Apoptotic (%) [6]: 77%
- Population Fragmented Nuclei (%) [6]: 7%
- Population Healthy Nuclei (%) [6]: 65%
- Population Hoechst High Intensity Objects (%) [6]: 5%
- Population Membrane Permeable-Phenotype (%) [6]: 96%
- Population Mitochondria Different-Phenotype (%) [6]: 100%
- Population Mitotic Cells (%) [6]: 22%
- Population Normal (%) [6]: 94%
- Population Pyknosed Nuclei (%) [6]: 27%
- Population Tubulin-Different-Phenotype (%) [6]: 100%
- Total Cell Count [6]: 948
- Population Apoptotic (%) [7]: 78%
- Population Fragmented Nuclei (%) [7]: 69%
- Population Healthy Nuclei (%) [7]: 2%
- Population Hoechst High Intensity Objects (%) [7]: 14%
- Population Membrane Permeable-Phenotype (%) [7]: 100%
- Population Mitochondria Different-Phenotype (%) [7]: 100%
- Population Mitotic Cells (%) [7]: 21%
- Population Normal (%) [7]: 85%
- Population Pyknosed Nuclei (%) [7]: 27%
- Population Tubulin-Different-Phenotype (%) [7]: 100%
- Total Cell Count [7]: 111
- Population Apoptotic (%) [8]: 100%
- Population Fragmented Nuclei (%) [8]: 40%
- Population Healthy Nuclei (%) [8]: 25%
- Population Hoechst High Intensity Objects (%) [8]: 11%
- Population Mitotic Cells (%) [8]: 0%
- Population Normal (%) [8]: 88%
- Population Pyknosed Nuclei (%) [8]: 33%
- Total Cell Count [8]: 85
- Population Apoptotic (%) [9]: 78%
- Population Fragmented Nuclei (%) [9]: 23%
- Population Healthy Nuclei (%) [9]: 39%
- Population Hoechst High Intensity Objects (%) [9]: 12%
- Population Membrane Permeable-Phenotype (%) [9]: 82%
- Population Mitochondria Different-Phenotype (%) [9]: 97%
- Population Mitotic Cells (%) [9]: 21%
- Population Normal (%) [9]: 87%
- Population Pyknosed Nuclei (%) [9]: 36%
- Population Tubulin-Different-Phenotype (%) [9]: 97%
- Total Cell Count [9]: 922
- Population Apoptotic (%) [10]: 85%
- Population Fragmented Nuclei (%) [10]: 15%
- Population Healthy Nuclei (%) [10]: 54%
- Population Hoechst High Intensity Objects (%) [10]: 5%
- Population Membrane Permeable-Phenotype (%) [10]: 92%
- Population Mitochondria Different-Phenotype (%) [10]: 100%
- Population Mitotic Cells (%) [10]: 14%
- Population Normal (%) [10]: 94%
- Population Pyknosed Nuclei (%) [10]: 30%
- Population Tubulin-Different-Phenotype (%) [10]: 100%
- Total Cell Count [10]: 932
- Population Apoptotic (%) [11]: 81%
- Population Fragmented Nuclei (%) [11]: 69%
- Population Healthy Nuclei (%) [11]: 2%
- Population Hoechst High Intensity Objects (%) [11]: 10%
- Population Membrane Permeable-Phenotype (%) [11]: 100%
- Population Mitochondria Different-Phenotype (%) [11]: 100%
- Population Mitotic Cells (%) [11]: 18%
- Population Normal (%) [11]: 89%
- Population Pyknosed Nuclei (%) [11]: 28%
- Population Tubulin-Different-Phenotype (%) [11]: 100%
- Total Cell Count [11]: 116
- Population Apoptotic (%) [12]: 100%
- Population Fragmented Nuclei (%) [12]: 17%
- Population Healthy Nuclei (%) [12]: 28%
- Population Hoechst High Intensity Objects (%) [12]: 18%
- Population Mitochondria Different-Phenotype (%) [12]: 93%
- Population Mitotic Cells (%) [12]: 0%
- Population Normal (%) [12]: 81%
- Population Pyknosed Nuclei (%) [12]: 53%
- Total Cell Count [12]: 97
